Assay results from ChEMBL document CHEMBL1127779, “Stereospecific synthesis of peptidyl alpha-keto amides as inhibitors of calpain” (J Med Chem, 1994).
Converted amounts (≈) assume the structure as drawn. Non-standard residues stand in square brackets, D forms with d. Residues, ends and D or L forms follow the SMILES beside them. ξ: configuration not given here. *: point of attachment. Cbz = O=C(OCc1ccccc1)*; ξNva = CCCC(N)C(=O)O

Legend:
[1] = Tested for solubility of the compound; format: ADME; details: read-out: S
Method in brief: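 The DMA stock was diluted in 0.9% saline to 3% DMA (inhibitor ≤0.9 mg/mL) and brought to pH 2.75 with 0.1 N HCl. It was sonicated 5 min, held 15 min at room temperature and centrifuged 5 min at 16500g. Supernatant concentration came from C4 reverse-phase HPLC (60 °C, 210 nm) peak area, calibrated against standards in acetonitrile.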

[2] = target: T1, Calpain-2 catalytic subunit (Bos taurus, UniProt Q27971); assay: Tested for inhibitory activity on bovine calpain 2 from heart
T1 sequence (Q27971 whole entry): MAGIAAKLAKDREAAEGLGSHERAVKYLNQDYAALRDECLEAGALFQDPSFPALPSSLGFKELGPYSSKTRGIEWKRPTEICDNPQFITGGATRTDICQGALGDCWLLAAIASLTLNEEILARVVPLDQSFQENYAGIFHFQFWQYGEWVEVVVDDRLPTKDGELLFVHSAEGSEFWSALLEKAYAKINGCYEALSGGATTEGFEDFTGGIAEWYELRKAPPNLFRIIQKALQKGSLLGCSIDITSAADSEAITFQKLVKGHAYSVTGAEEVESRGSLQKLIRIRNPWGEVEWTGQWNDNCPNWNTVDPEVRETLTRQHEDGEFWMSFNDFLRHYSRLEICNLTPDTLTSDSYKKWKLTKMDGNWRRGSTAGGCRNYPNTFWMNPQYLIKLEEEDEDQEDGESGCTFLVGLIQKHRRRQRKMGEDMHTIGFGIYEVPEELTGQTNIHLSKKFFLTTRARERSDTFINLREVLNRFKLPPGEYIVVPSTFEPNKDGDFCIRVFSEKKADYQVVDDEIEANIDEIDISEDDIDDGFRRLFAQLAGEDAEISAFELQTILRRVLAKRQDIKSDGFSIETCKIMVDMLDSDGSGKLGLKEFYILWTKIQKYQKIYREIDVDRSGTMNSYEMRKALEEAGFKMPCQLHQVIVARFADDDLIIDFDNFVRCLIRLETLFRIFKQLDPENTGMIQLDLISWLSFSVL

Row | Structure (SMILES) | solubility [1] [µg/mL] | Ki [2] [nM]
1 | CCS(=O)(=O)CCNC(=O)C(=O)[C@@H](Cc1ccccc1)NC(=O)[C@H](CC(C)C)NC(=O)OCc1ccccc1 | 730 (≈ 1300 µM) | –
2 | CCCC(NC(=O)[C@H](CC(C)C)NC(=O)OCc1ccccc1)C(=O)NCC (stereo partly drawn) (Cbz-Leu-[ξNva]-NHEt) | – | 50
